Test [1] concerns the target T1, Neuropeptide Y receptor type 5 (Homo sapiens, UniProt Q15761).
T1 sequence (Q15761 whole entry): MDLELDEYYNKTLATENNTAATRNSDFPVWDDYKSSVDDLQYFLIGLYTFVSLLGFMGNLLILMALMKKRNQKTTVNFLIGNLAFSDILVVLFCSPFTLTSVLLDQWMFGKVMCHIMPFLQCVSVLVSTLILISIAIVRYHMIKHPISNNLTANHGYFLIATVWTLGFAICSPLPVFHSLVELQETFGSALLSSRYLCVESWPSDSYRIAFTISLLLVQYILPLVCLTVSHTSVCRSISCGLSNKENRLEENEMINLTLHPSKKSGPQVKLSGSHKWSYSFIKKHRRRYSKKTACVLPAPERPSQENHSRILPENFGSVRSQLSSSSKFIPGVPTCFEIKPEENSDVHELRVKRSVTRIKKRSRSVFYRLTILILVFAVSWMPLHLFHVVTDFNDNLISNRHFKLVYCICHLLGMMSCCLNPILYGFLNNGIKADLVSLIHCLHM
The test is described as follows: Affinity for cloned Y5 receptor using [125I]PYY as radioligand.

For test [2], the target named is T2, Neuropeptide Y receptor type 1 (Homo sapiens, UniProt P25929).
T2 sequence (P25929 whole entry): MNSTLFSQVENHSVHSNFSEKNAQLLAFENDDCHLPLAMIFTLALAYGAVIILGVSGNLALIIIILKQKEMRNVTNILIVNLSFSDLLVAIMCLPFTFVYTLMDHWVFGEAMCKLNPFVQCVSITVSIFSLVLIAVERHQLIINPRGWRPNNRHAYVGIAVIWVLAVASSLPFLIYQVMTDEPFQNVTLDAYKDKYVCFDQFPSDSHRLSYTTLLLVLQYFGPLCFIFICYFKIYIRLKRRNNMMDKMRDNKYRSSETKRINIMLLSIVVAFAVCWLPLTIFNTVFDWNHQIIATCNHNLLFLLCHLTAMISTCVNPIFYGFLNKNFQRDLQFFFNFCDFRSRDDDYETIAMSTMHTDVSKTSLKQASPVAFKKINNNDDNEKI
The test is described as follows: Affinity for cloned Y1 receptor using [125I]PYY as radioligand.

Test [3] concerns the target T3, Neuropeptide Y receptor type 4 (Homo sapiens, UniProt P50391). The test is described as follows: (§1) Affinity for cloned Y4 receptor using [125I]PP as radioligand.
The target of test [4] is T4, Neuropeptide Y receptor type 2 (Homo sapiens, UniProt P49146).
T4 sequence (P49146 whole entry): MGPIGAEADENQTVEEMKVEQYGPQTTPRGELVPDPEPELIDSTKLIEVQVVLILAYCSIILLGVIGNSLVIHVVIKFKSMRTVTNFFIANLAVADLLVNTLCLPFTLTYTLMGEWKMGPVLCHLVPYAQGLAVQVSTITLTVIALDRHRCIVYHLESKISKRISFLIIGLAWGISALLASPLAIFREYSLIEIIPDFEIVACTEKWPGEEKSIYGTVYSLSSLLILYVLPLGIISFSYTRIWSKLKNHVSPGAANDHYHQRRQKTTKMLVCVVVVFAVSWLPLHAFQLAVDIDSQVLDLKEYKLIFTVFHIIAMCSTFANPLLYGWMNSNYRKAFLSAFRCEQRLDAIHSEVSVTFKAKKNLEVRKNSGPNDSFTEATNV
The test is described as follows: Affinity for cloned Y2 receptor using [125I]PYY as radioligand.

The target in test [5] is T5, Neuropeptide Y receptor type 1 (Homo sapiens) (UniProt P25929).
T5 sequence (whole entry): T2 sequence (P25929 whole entry)
The test is described as follows: Antagonist potency for the inhibition of Forskolin stimulated cAMP synthesis in cells expressing cloned Y1 receptors. It counts as functional.

For test [6], the target named is T4, Neuropeptide Y receptor type 2. The test is described as follows: Agonist potency for the inhibition of Forskolin stimulated cAMP synthesis in cells expressing cloned Y2 receptors; no effect means no agonist activity at <20 000 nM. It counts as functional.
For test [7], the target named is T1, Neuropeptide Y receptor type 5. Put plainly: Agonist potency for the inhibition of Forskolin stimulated cAMP synthesis in cells expressing cloned Y5 receptors; no effect means no agonist activity at <20 000 nM. Type of test: functional.
Test [8] addresses T3, Neuropeptide Y receptor type 4. The test is described as follows: Agonist potency for the inhibition of Forskolin stimulated cAMP synthesis in cells expressing cloned Y4 receptors; no effect means no agonist activity at <20 000 nM. Type of test: functional. The method in brief:
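Inhibition of forskolin-driven cAMP synthesis in cells expressing the Y4 receptor, with PP run as the reference control.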

The target in test [9] is T5, Neuropeptide Y receptor type 1 (Homo sapiens). The test is described as follows: Selectivity ratio of Y1/Y2/Y4/Y5; 1/2/1/200.
Test [10] concerns the target T3, Neuropeptide Y receptor type 4. The description is as §1. The gist of the method:
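Displacement binding with 125I-PP as tracer in cells expressing the Y4 receptor; PP served as the reference control.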
The source holds these as a separate data set.

Where a SMILES comes first, the peptide text is derived from it. The star is where a group is joined. Argψ(CH2NH)TyrNH2 = N=C(N)NCCC[C@@H](CN[C@@H](Cc1ccc(O)cc1)C(N)=O)N*

The term Ki denotes the dissociation constant of the complex between target and ligand, obtained from inhibition or displacement. One may read the Kb as the affinity of an antagonist, worked out from how it opposes an agonist.

T3 sequence (P50391 whole entry): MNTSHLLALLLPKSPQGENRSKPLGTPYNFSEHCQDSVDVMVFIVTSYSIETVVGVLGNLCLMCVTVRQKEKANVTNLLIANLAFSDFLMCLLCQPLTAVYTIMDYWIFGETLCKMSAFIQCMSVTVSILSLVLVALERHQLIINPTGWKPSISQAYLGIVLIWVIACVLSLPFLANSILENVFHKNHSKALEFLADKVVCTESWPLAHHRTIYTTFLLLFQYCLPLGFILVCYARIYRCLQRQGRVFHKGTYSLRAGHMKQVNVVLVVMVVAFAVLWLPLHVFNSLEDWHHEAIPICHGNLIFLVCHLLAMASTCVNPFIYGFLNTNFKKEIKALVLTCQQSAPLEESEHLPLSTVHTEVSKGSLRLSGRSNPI

In the case of `CC[C@H](C)[C@H](N)C(=O)N[C@@H](CC(N)=O)C(=O)N1CCC[C@H]1C(=O)N[C@H](C(=O)N[C@@H](Cc1ccc(O)cc1)C(=O)N[C@@H](CCCNC(=N)N)C(=O)N[C@@H](CC(C)C)C(=O)N[C@@H](CCCNC(=N)N)CN[C@@H](Cc1ccc(O)cc1)C(N)=O)[C@@H](C)CC` (H-INPIYRL-{Argψ(CH2NH)TyrNH2}), the Ki in test [1] came out at 5080 nM; in test [2], 34.8 nM; in test [3] it was 3740 nM; in [4], 1650 nM.
On to `CC[C@H](C)[C@H](N)C(=O)N[C@@H](CC(N)=O)C(=O)N1CCC[C@H]1C(=O)N[C@@H](CSSC[C@@H](NC(=O)[C@@H]1CCCN1C(=O)[C@H](CC(N)=O)NC(=O)[C@@H](N)[C@@H](C)CC)C(=O)N[C@@H](Cc1ccc(O)cc1)C(=O)N[C@@H](CCCN=C(N)N)C(=O)N[C@@H](CC(C)C)C(=O)N[C@@H](CCCN=C(N)N)C(=O)N[C@@H](Cc1ccc(O)cc1)C(=O)OC)C(=O)N[C@@H](Cc1ccc(O)cc1)C(=O)N[C@@H](CCCN=C(N)N)C(=O)N[C@@H](CC(C)C)C(=O)N[C@@H](CCCN=C(N)N)C(=O)N[C@@H](Cc1ccc(O)cc1)C(=O)OC`, for which, in [5], the Kb is 2.3 nM. That is a single-digit nanomolar value.
Same read-out and setting: then `CC[C@H](C)[C@H](N)C(=O)N[C@@H](CC(N)=O)C(=O)N1CCC[C@H]1C(=O)N[C@@H](CSSC[C@@H](NC(=O)[C@@H]1CCCN1C(=O)[C@H](CC(N)=O)NC(=O)[C@@H](N)[C@@H](C)CC)C(=O)N[C@@H](Cc1ccc(O)cc1)C(=O)N[C@@H](CCCN=C(N)N)C(=O)N[C@@H](CC(C)C)C(=O)N[C@@H](CCCN=C(N)N)CN[C@@H](Cc1ccc(O)cc1)C(N)=O)C(=O)N[C@@H](Cc1ccc(O)cc1)C(=O)N[C@@H](CCCN=C(N)N)C(=O)N[C@@H](CC(C)C)C(=O)N[C@@H](CCCN=C(N)N)CN[C@@H](Cc1ccc(O)cc1)C(N)=O`, with 0.79 nM.
Take `CC[C@H](C)[C@H](N)C(=O)N[C@@H](CC(N)=O)C(=O)N1CCC[C@H]1C(=O)N[C@@H](CSSC[C@H](NC(=O)[C@@H]1CCCN1C(=O)[C@H](CC(N)=O)NC(=O)[C@@H](N)[C@@H](C)CC)C(=O)N[C@@H](Cc1ccc(O)cc1)C(=O)N[C@@H](CCCN=C(N)N)C(=O)N[C@@H](CC(C)C)C(=O)N[C@@H](CCCN=C(N)N)CN[C@@H](Cc1ccc(O)cc1)C(N)=O)C(=O)N[C@@H](Cc1ccc(O)cc1)C(=O)N[C@@H](CCCN=C(N)N)C(=O)N[C@@H](CC(C)C)C(=O)N[C@@H](CCCN=C(N)N)CN[C@@H](Cc1ccc(O)cc1)C(N)=O`: the EC50 entry in test [6], in test [7] and in test [8] was “Not Active” each time.
As for `CC[C@H](C)[C@H](N)C(=O)N[C@@H](CC(N)=O)C(=O)N1CCC[C@H]1C(=O)N[C@H](C(=O)N[C@@H](Cc1ccc(O)cc1)C(=O)N[C@@H](CCCNC(=N)N)C(=O)N[C@@H](CC(C)C)C(=O)N[C@@H](CCCNC(=N)N)C(=O)N[C@@H](Cc1ccc(O)cc1)C(=O)OC)[C@@H](C)CC` (H-INPIYRLRY-OMe), the Ki in test [1] is 7100 nM; in test [2] it was 25.7 nM; in test [3], 2400 nM; in test [4], 1420 nM.
For the compound H-INPIYRLRY-NH2, the Ki was more than 1000 nM in test [1], 5 nM in [2], 5.8 nM in test [3] and 11.3 nM in [4]. For the same compound, the Selectivity entry in test [9] is given as “Y1/Y4/Y2/Y5”.
On to `CC[C@H](C)[C@H](N)C(=O)N[C@H]1CCC(=O)NC[C@@H](C(=O)N[C@@H](Cc2ccc(O)cc2)C(=O)N[C@@H](CCCNC(=N)N)C(=O)N[C@@H](CC(C)C)C(=O)N[C@@H](CCCNC(=N)N)CN[C@@H](Cc2ccc(O)cc2)C(N)=O)NC(=O)[C@@H]2CCCN2C(=O)[C@@H](NC(=O)[C@@H](N)[C@@H](C)CC)CCC(=O)NC[C@@H](C(=O)N[C@@H](Cc2ccc(O)cc2)C(=O)N[C@@H](CCCNC(=N)N)C(=O)N[C@@H](CC(C)C)C(=O)N[C@@H](CCCNC(=N)N)CN[C@@H](Cc2ccc(O)cc2)C(N)=O)NC(=O)[C@@H]2CCCN2C1=O`, for which the Ki was determined as 7890 nM in [1], 0.46 nM in test [2], 65.5 nM in test [10] and 624 nM in [4].
As for `CC[C@H](C)[C@H](N)C(=O)N[C@@H](CC(N)=O)C(=O)N1CCC[C@H]1C(=O)N[C@@H](CSSC[C@H](NC(=O)[C@@H]1CCCN1C(=O)[C@H](CC(N)=O)NC(=O)[C@@H](N)[C@@H](C)CC)C(=O)N[C@@H](Cc1ccc(O)cc1)C(=O)N[C@@H](CCCN=C(N)N)C(=O)N[C@@H](CC(C)C)C(=O)N[C@@H](CCCN=C(N)N)C(=O)N[C@@H](Cc1ccc(O)cc1)C(=O)OC)C(=O)N[C@@H](Cc1ccc(O)cc1)C(=O)N[C@@H](CCCN=C(N)N)C(=O)N[C@@H](CC(C)C)C(=O)N[C@@H](CCCN=C(N)N)C(=O)N[C@@H](Cc1ccc(O)cc1)C(=O)OC`, the EC50 entry in test [6], in [7] and in test [8] was “Not Active” throughout. For the same compound, the Ki is 464 nM in [1], 4.8 nM in test [2], 99 nM in test [10] and 1120 nM in test [4].
With `CC[C@H](C)[C@H](N)C(=O)N[C@H]1CCC(=O)NC[C@@H](C(=O)N[C@@H](Cc2ccc(O)cc2)C(=O)N[C@@H](CCCN=C(N)N)C(=O)N[C@@H](CC(C)C)C(=O)N[C@@H](CCCN=C(N)N)CN[C@@H](Cc2ccc(O)cc2)C(N)=O)NC(=O)[C@@H]2CCCN2C(=O)[C@H](NC(=O)[C@@H](N)[C@@H](C)CC)CCC(=O)NC[C@H](C(=O)N[C@@H](Cc2ccc(O)cc2)C(=O)N[C@@H](CCCN=C(N)N)C(=O)N[C@@H](CC(C)C)C(=O)N[C@@H](CCCN=C(N)N)CN[C@@H](Cc2ccc(O)cc2)C(N)=O)NC(=O)[C@@H]2CCCN2C1=O`, the Kb in [5] worked out at 0.58 nM.
For `CC[C@H](C)[C@H](N)C(=O)N[C@H]1CCC(=O)NC[C@@H](C(=O)N[C@@H](Cc2ccc(O)cc2)C(=O)N[C@@H](CCCN=C(N)N)C(=O)N[C@@H](CC(C)C)C(=O)N[C@@H](CCCN=C(N)N)C(=O)N[C@@H](Cc2ccc(O)cc2)C(=O)OC)NC(=O)[C@@H]2CCCN2C(=O)[C@@H](NC(=O)[C@@H](N)[C@@H](C)CC)CCC(=O)NC[C@@H](C(=O)N[C@@H](Cc2ccc(O)cc2)C(=O)N[C@@H](CCCN=C(N)N)C(=O)N[C@@H](CC(C)C)C(=O)N[C@@H](CCCN=C(N)N)C(=O)N[C@@H](Cc2ccc(O)cc2)C(=O)OC)NC(=O)[C@@H]2CCCN2C1=O`, the EC50 entry in test [6], in test [7] and in test [8] was “Not Active” in each case. Besides, the Ki was determined as 662 nM in test [1], 0.27 nM in test [2], 33.4 nM in [10] and 1040 nM in [4].
Consider `CC[C@H](C)[C@H](N)C(=O)N[C@@H](CC(N)=O)C(=O)N1CCC[C@H]1C(=O)N[C@@H](CSSC[C@H](NC(=O)[C@@H]1CCCN1C(=O)[C@H](CC(N)=O)NC(=O)[C@@H](N)[C@@H](C)CC)C(=O)N[C@@H](Cc1ccc(O)cc1)C(=O)N[C@@H](CCCNC(=N)N)C(=O)N[C@@H](CC(C)C)C(=O)N[C@@H](CCCNC(=N)N)CN[C@@H](Cc1ccc(O)cc1)C(N)=O)C(=O)N[C@@H](Cc1ccc(O)cc1)C(=O)N[C@@H](CCCNC(=N)N)C(=O)N[C@@H](CC(C)C)C(=O)N[C@@H](CCCNC(=N)N)CN[C@@H](Cc1ccc(O)cc1)C(N)=O`, for which the Ki came out at 2340 nM in test [1], 2.3 nM in [2], 65 nM in test [10] and 822 nM in test [4].
